Screens: PubChem, several laboratories
A selection: hits, their analogues and other compounds. The true share with any hit is near 5%.
Beta cell apopt: inhibitors of cytokine-induced beta cell apoptosis, primary screen, luminescence; INS-1E cytokine-induced death, ATP luminescence, 48 h; percent of positive-control rescue, neutral wells zero; protection from apoptosis, % (concentration not given with the values); 0.8% of 300,000 active; AID 435005, 2010;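 active means Every replicate reaches about 75%, or at least half do and their mean reaches it too, limit read from the data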;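 further: 0% = cytokine-treated negative control wells and 100% = positive control rescue; higher means more ATP so stronger rescue from cytokine killing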
Mdm2 MdmX PPI: inhibitors of human Mdm2-MdmX association, primary screen, cell-based, luminescence, split luciferase, SaOS-2, uHTS | AID 485346, 2010 | inhibition, % at 8 µM | Protein Mdm4 (Homo sapiens) + E3 ubiquitin-protein ligase Mdm2 (Homo sapiens), … | 3% of 330,000 active | SaOS-2 split-luciferase Mdm2/MdmX complementation;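 active means inhibition of at least 50% at 8 µM in the primary screen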
Target sequence (O15151 whole entry, looked up): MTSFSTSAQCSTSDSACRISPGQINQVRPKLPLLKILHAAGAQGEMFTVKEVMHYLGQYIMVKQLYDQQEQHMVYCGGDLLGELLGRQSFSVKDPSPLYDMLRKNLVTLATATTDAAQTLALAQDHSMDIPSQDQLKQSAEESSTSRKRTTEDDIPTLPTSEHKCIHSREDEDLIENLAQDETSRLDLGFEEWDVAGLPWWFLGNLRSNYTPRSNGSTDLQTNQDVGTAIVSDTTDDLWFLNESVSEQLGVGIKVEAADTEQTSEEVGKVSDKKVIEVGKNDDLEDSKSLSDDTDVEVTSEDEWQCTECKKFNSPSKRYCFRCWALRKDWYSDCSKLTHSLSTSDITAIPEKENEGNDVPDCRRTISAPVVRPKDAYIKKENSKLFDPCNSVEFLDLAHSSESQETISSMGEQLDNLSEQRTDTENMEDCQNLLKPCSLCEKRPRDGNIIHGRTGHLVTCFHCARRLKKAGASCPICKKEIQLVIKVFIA
Target sequence (Q00987 whole entry, looked up): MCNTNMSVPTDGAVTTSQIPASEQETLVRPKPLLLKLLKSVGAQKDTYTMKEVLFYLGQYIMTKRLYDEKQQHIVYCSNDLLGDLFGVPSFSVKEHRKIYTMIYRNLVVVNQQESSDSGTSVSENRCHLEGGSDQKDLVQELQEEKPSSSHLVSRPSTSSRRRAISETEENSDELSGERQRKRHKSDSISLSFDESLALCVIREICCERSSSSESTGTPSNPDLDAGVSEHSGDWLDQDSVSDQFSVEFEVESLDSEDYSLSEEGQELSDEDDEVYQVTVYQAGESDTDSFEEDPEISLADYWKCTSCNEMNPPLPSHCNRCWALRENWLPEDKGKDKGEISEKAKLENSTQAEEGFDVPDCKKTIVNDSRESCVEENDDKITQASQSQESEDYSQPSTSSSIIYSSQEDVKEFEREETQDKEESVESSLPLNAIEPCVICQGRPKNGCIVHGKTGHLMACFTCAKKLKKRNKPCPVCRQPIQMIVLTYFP
T cruzi inh: inhibitors of intracellular T. cruzi growth, primary screen, luminescence, NIH3T3 host cells; AID 1885, 2009; T. cruzi beta-gal in NIH3T3, 90 h; 1.4% of 300,000 active; inhibition, % (concentration not given with the values);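 active means mean inhibition across valid replicates above about 55%, limit read from the data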;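 further: signal also drops with host cell toxicity which is not excluded here; 0% = plate median of DMSO wells and 100% = zero luminescence signal; higher percent means less beta-gal luminescence so fewer parasites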
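Incubation – ≥90 h infection period, 3 h prior cell attachment · System – NIH/3T3 fibroblasts plus reporter T. cruzi · Doses – compound pinned at 50 nL/well, DMSO · Read-out basis – percent inhibition of parasite-derived β-gal signal · Signal – luminescent β-galactosidase signal after 60 min lysis · Also added – 5000 T. cruzi trypomastigotes/well · Medium – Low-serum DMEM with 2% FBS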
CHOP UPR activ: activators of apoptotic CHOP UPR arm, primary screen, cell-based, CHO-CHOP luciferase reporter, luminescence, uHTS. activation, % at 10 µM. UPR activation; percent of tunicamycin response over DMSO baseline. 0.34% of 330,000 active;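 active means at 10 µM dose, activation of 40% or more, normalized to positive control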;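 further: 100% = tunicamycin at 10 µg/mL and 0% = DMSO alone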
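Evaluation: % reporter activation, DMSO baseline versus tunicamycin full activation; System: CHO-CHOP luciferase reporter cell line; Input: 500 cells/well; Incubation: 6 h compound treatment, 37 °C; Measured by: Steady-Glo luciferase luminescence; Dosing: one dose, 10 µM in 0.5% DMSO; Buffer or medium: F12 medium, 10% FBS; Benchmarks: positive tunicamycin 10 µg/mL, negative DMSO alone.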
XBP1 UPR activ: activators of adaptive XBP1 UPR arm, primary screen, cell-based, CHO-XBP1 luciferase reporter, luminescence, uHTS. AID 463104, 2010. 0.33% of 330,000 active. activation, % at 20 µM. IRE1-XBP1 UPR activation; percent of tunicamycin response, DMSO as zero;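 active means versus positive control, 20 µM dose yields 30% or more activation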;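 further: 100% = tunicamycin at 10 µg/mL and 0% = DMSO only wells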
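incubation = overnight seeding at 37 °C, 6 h compound treatment at 37 °C | assay system = CHO-XBP1 cells stably carrying IRE1-XBP1-driven luciferase reporter | input = 1000 cells per well | detection = luciferase luminescence | dosing = single point, 20 µM final compound, 1% DMSO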
CSC inhib: cancer stem cell viability inhibitors, primary screen, luminescence; 1.1% of 300,000 active; cancer stem cell-like cells viability; inhibition, % at 7.5 µM; in the data active means inhibition above about 75%; tested in HMLE shEcad cells
Mdm2 MdmX conf: Mdm2-MdmX complex disruptors, retested hits, confirmation, luminescence, single concentration; shares compounds with Mdm2 MdmX PPI; Mdm2-MdmX binding, luminescent assay; inhibition, % at 8 µM; 55% of 10,000 active; AID 489028, 2010; in the data active means inhibition above about 40%
FLuc counter: full-length luciferase signal inhibition, confirmation, counter-screen for Mdm2/MdmX interaction inhibitor project, cell-based, single concentration, SaOS-2 | inhibition, % at 8 µM | shares compounds with Mdm2 MdmX PPI | 77% of 6,200 active | SaOS-2 full-length luciferase counterscreen, luminescence | AID 504607, 2011;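 active means mean inhibition at 8 µM reaching about 37%, which flags the compound as non-specific, limit read from the data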;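 further: p53-null SaOS-2 cells with luciferase driven by a doxycycline-inducible promoter; compound on cells about two nights before reading with doxycycline added after day one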
* marks the source's active call; other numbers are inactive results; x = no result given.

SMILES	Beta cell apopt	Mdm2 MdmX PPI	T cruzi inh	CHOP UPR activ	XBP1 UPR activ	CSC inhib	Mdm2 MdmX conf	FLuc counter
Fc1c(F)c(F)c(/C=N/NC(=S)Nc2cccnc2)c(F)c1F	33	51*	-8	0	-2	12	34	74*
CC(/C=N/Nc1nncc(=O)[nH]1)=C\c1ccccc1	-6	12	-13	2	2	-8	x	x
CCOc1cc(N2CCOCC2)c(OCC)cc1NC(=S)NCCCOC	-9	-13	28	1	0	-6	x	x
NS(=O)(=O)c1ccc(CCNC(=O)C(=O)NCC2OCCN2S(=O)(=O)c2ccc(Cl)cc2)cc1 (stereo not drawn)	4	24	1	3	-1	1	x	x
CCCn1cc(CN2CCC(n3nccc3NC(=O)c3ccccc3)CC2)c(C)n1	0	11	30	-1	-2	-6	x	x
CCc1cccc(NC(=O)CCSCCC(=O)Nc2cccc(CC)c2)c1	-11	13	-10	1	-2	3	x	x
COC(=O)c1c(NC(=S)NN2CCOCC2)sc2c1CCCC2	-1	-4	28	-2	4	-9	x	x
CN1CCN(C(=O)CCN2C(=O)/C(=C\c3ccc(F)cc3)SC2=S)CC1	1	25	x	5	-4	11	x	x
O=C1CCC/C=C\C[C@@H](CC(=O)N(CCO)Cc2ccccc2)C(=O)N[C@H](c2ccccc2)CO1	4	19	x	0	0	-13	x	x
O=c1cc(-c2cccc(F)c2)[nH]c2ccccc12	17	52*	-9	2	14	47	75*	78*
Cc1cccc(NC(=S)N=Nc2c(O)n(C)c3ccc(S(=O)(=O)N4CCOCC4)cc23)c1	41	54*	44	8	-1	29	54*	64*
O=C(Nc1cccc(-c2cccc(Cl)c2)c1)C1CCN(Cc2ccccn2)CC1	-8	37	1	1	-2	-4	x	x
CN=c1scc(-c2cccs2)n1/N=C/c1ccccc1O	10	95*	7	-10	-6	-8	96*	13
CCOC(=O)C1CCCN(CC(=O)Nc2c(C(=O)OC)[nH]c3ccc(Br)cc23)C1 (stereo not drawn)	12	24	1	0	0	-18	x	x
COc1ccc(OC)c(NC(=O)COC(=O)CCNc2ccccc2OC)c1	0	-3	x	1	-1	-2	x	x
CSc1nc(Oc2ccc3ccccc3c2)c2ccccc2n1	6	55*	-1	-2	0	-5	7	x
NC(=S)n1[nH]c(-c2ccc([N+](=O)[O-])cc2)c(N=Nc2cccc(Cl)c2)c1=O	x	97*	-42	0	-4	x	91*	40*
COCCn1c(SCC(=O)Nc2ccc(OC)cc2)nc2c(oc3ccccc32)c1=O	0	99*	8	3	21	-5	15	x
Cc1cc(C)cc(C(=O)Nc2ccc(NC(=O)Cc3ccccc3)cc2)c1	26	52*	-5	2	1	9	10	x
COc1ccc2c(-c3ccc(OCCN4CCOCC4)cc3)c(-c3ccccc3OC)sc2c1	x	7	x	1	-2	x	x	x
O=c1c2cccnc2[nH]c(=S)n1CCC1=CCCCC1	3	63*	0	14	9	-5	1	x
Cc1ccc(-n2c(Cn3cnc4ccccc43)nnc2SCC(=O)O)cc1	0	2	-13	-2	0	-12	x	x
O=C(Nc1nc2ccccc2s1)c1ccc(Cl)s1	x	-228	-5	9	3	10	x	x
FC(F)(F)c1cc(CO[C@@H]2CCCN[C@@H]2c2ccccc2)cc(C(F)(F)F)c1	16	59*	x	0	-8	15	30	x
CC(C)(C)OC(=O)N1Cc2ccccc2C[C@H]1C(=O)NCC(=O)Nc1ccc2c(c1)OCCO2	4	64*	-5	-7	-8	-8	66*	67*
SMILES	Beta cell apopt	Mdm2 MdmX PPI	T cruzi inh	CHOP UPR activ	XBP1 UPR activ	CSC inhib	Mdm2 MdmX conf	FLuc counter
COc1ccc(-c2csc(NC3OC(=O)c4c3ccc(OC)c4OC)n2)cc1OC (stereo not drawn)	-45	78*	7	5	1	39	62*	70*
CCOC(=O)c1cnc(SCC(=O)Nc2cc(C(F)(F)F)ccc2N2CCOCC2)nc1N	4	55*	7	-2	0	0	-4	x
Cc1ccc(C(=O)Nc2nc3ccccc3[nH]2)cc1	30	64*	9	-7	-15	13	49*	58*
Cc1ccc(C(C(=O)NCc2ccco2)N(C(=O)CNC(=O)c2cccs2)c2ccc(C)cc2C)cc1 (stereo not drawn)	25	59*	-6	6	20	12	4	x
O=C(Nc1ccc(Cl)cc1)Nc1nc(-c2sccc2Br)cs1	52	88*	2	11	11	-2	77*	39*
COC(=O)CSc1nnc(NC(=O)/C=C\c2ccc3c(c2)OCO3)s1	-5	12	-9	-3	-1	27	x	x
COCCSc1ccccc1C(=O)Nc1ccccc1C#N	4	-8	-10	0	1	-4	x	x
C(=N\Nc1nncc2ccccc12)/c1ccccn1	98*	79*	0	1	-10	-2	79*	30
O=C(NC1CCCCC1)c1ccc(S(=O)(=O)NCc2cccnc2)cc1	2	12	-27	-2	-3	18	x	x
Cc1ccc(Nc2nnc(SCC(=O)Nc3cccnc3Cl)s2)cc1C	-3	2	-3	0	0	9	x	x
